Source: PubChem BioAssay
Hits are enriched below; roughly 1.9% of the tested compounds scored in any of these assays.
Cneo AK release: causes C. neoformans cell lysis | adenylate kinase release luminescence, 4 h; normalised: neutral wells 0, clomiphene wells 100 | 0.2% of 360,000 active | AID 651654 | lysis activity, % at 15 µM;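 active means mean lysis activity across replicates of at least 80%, whatever share of replicates individually reach that level; inactive means mean lysis activity below 80%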
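read-out = cell lysis signal | test system = log-phase Cryptococcus neoformans yeast cells | input = cells at 5 × 10^6 per mL | medium = fresh YPD growth medium | signal = luminescent adenylate kinase detection reagent | timing = 4 h at 37 °C static, read 1 h later | dosing = single dose | controls = Clomiphene as positive lysis control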
DENV2 CPE: protects cells from dengue virus 2 cytopathic effect; DENV2-infected cells, cytopathic effect rescue, plate reader; CPE inhibition, % at 9.99 µM; 1.7% of 350,000 active; AID 651640; in the data active means CPE inhibition above about 20%, passing the limit was not always enough; inconclusive means no clear call, values can overlap the other calls; tested in BHK-21 cells;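 further: 0% = median of neutral control wells and 100% = median of positive control wells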
F508del corr: correctors of CFTR F508del function in bronchial epithelial cells. 0.36% of 350,000 active. activity (quench increase), % at 7.58 µM. AID 720511. CFBE cells, YFP halide quenching; stimulated with forskolin plus potentiator P3; % fluorescence drop versus neutral controls;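 active means mean added fluorescence quench of at least 8% versus neutral control, with both replicates also reaching 8%; inconclusive means only one of the mean or replicate conditions met; inactive means mean below 8% and not both replicates reaching 8%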;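 further: cells transiently co-express mutant CFTR-F508del with the halide-sensitive YFP; corrector assay measuring rescue of mutant channel to the surface after 24 h compound exposure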
PGC1a acetyl inh: lowers PGC1a acetylation signal in U2OS cells; AlphaScreen anti-acetyl-lysine; with virally co-expressed GCN5 acetyltransferase; inhibition, % at 15.6 µM; 0.17% of 350,000 active;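 active means every replicate shows inhibition of at least 40%; inconclusive means mean inhibition at least 40% but some replicate below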;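 further: 0% = neutral control wells and 100% = positive control wells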
Xi reactivation: X-chromosome reactivation activator; activation, % at 7.58 µM; XiGFP mouse fibroblasts, % GFP-positive cells imaging, 3 d; cells co-treated with 5-aza-dC sensitizer; scaled so ellipticine positive control = 100%; 0.055% of 360,000 active;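 active means mean normalized replicate activation at least 10% and every replicate at or above 10%; inconclusive means only one of the two criteria met; inactive means mean below 10% and not all replicates reach 10%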;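 further: 0% = median of on-plate neutral control wells and 100% = ellipticine 6 µM median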
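System: SV40-immortalized XiGFP fibroblast cells, line 68-5-11 / Incubation: 3-day compound exposure, then 15 min fixation at room temperature / Compound: single concentration per compound, delivered by pin transfer / Buffer or medium: DMEM plus 5-aza-dC sensitizer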
FN deposit inh: fibronectin deposition inhibition | AH1F fibroblasts, Alexa488-fibronectin deposition fluorescence, overnight | inhibition, % at 12.6 µM | 0.086% of 350,000 active | AID 743247;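 active means mean inhibition across replicates of 30% or more, regardless of how many single replicates reach that level; inconclusive means mean under 30% yet at least half of replicates reach 30%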;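 further: positive control wells lacked labelled fibronectin entirely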
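Assay system: AH1F fibroblasts assembling fluorescent fibronectin matrix; Amount: 10000 AH1F cells per well; Buffer or medium: DMEM, 2% serum; Probe or stimulus: Alexa488-fibronectin, 24 nM final in well; Doses: single compound dose, delivered by pin transfer; Incubation: 1 h adhesion, overnight exposure; Measured by: fluorescence 485/525 nm; Read-out: fibronectin deposition inhibition.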
An asterisk follows results filed as active; ? = inconclusive; · = no result shown; ! = a repeat was not active.

SMILES	Cneo AK release	DENV2 CPE	F508del corr	PGC1a acetyl inh	Xi reactivation	FN deposit inh
CN(C[C@H]1N[C@@H](CO)[C@@H]1c1ccc(C2=CCCC2)cc1)C(=O)c1cccc(F)c1	1	-9	7	76*	1	-34
CCCN(C[C@H]1N[C@H](CO)[C@@H]1c1ccc(-c2cccnc2)cc1)C(C)=O	-2	-7	-1	-4	0	-16
C#CCN(Cc1ccco1)C(=O)c1nnc2c3ccccc3n(S(=O)(=O)c3ccc(C)cc3)c2n1	·	25*	0	·	0	-2
COc1ccc(S(=O)(=O)N(C)C[C@@H]2OCc3ccccc3-c3ccccc3C(=O)N([C@H](C)CO)C[C@H]2C)cc1	5	2	2	-5	0	-4
CO[C@@H]1CN(C)C(=O)c2ccc(NC(=O)Nc3cc(F)ccc3F)cc2OC[C@@H](C)N(C(=O)c2ccccn2)C[C@@H]1C	-1	-2	2	-17	0	-9
COc1cc(OC)c2c(-c3ccccc3)cc(=O)oc2c1C(CCN1CCN(c2ccccc2)CC1)c1ccc(N(C)C)cc1 (configuration not stated)	-1	-8	5	-19	0	-4
COC(=O)[C@@H]1[C@H](CCc2ccccc2)NC(=O)N(Cc2ccccc2)[C@@H]1C	4	68*	1	·	-1	-3
COCC(=O)N1CCCCN2[C@H](C1)[C@@H](c1ccc(C#Cc3ccccc3)cc1)[C@@H]2CO	-8	28*	4	-5	0	·
C[C@@H]1CN([C@@H](C)CO)C(=O)c2cccc(NC(=O)Nc3ccc4c(c3)OCO4)c2O[C@@H]1CN(C)S(=O)(=O)c1cn(C)cn1	4	-8	5	3	-1	2
O=C(NNC(=O)c1ccncc1)Nc1ccc(Cl)cc1	·	0	8.2*	·	0	-1
O=C1CN(Cc2ccc(F)cc2)C[C@@H]2[C@@H](c3ccc(-c4cccnc4)cc3)[C@@H](CO)N12	·	2	2	3	0	·
O=C(CCl)Nc1ccc(S(=O)(=O)NC2=NCCCCC2)cc1	-1	60*	3	3	0	·
O=C(C[C@H]1CC[C@H]2[C@@H](COC[C@@H](O)CN2S(=O)(=O)c2cccc(Cl)c2)O1)NCc1ccncn1	-1	-7	0	-4	0	2
COc1cccc(-c2cn(CC[C@H]3CC[C@@H](NS(=O)(=O)Cc4ccccc4)[C@@H](CO)O3)nn2)c1	13	-4	-3	-14	0	-4
CCC(=O)N1[C@H](C#N)[C@H](c2ccccc2-c2cccc(C)c2)[C@@H]1CO	·	24*	0	-4	0	-8
COc1ccc2c3c([nH]c2c1)[C@@H](CO)N(C)CC31CN(C(=O)NC(C)C)C1	·	-11	1	-3	0	·
O=C(N[C@H]1CC[C@H](CCNS(=O)(=O)c2ccccc2)O[C@@H]1CO)c1cccnc1	-1	-5	4	-4	0	·
CC(C)NC(=O)N(C)C[C@@H]1Oc2ccc(N(C)C)cc2CC(=O)N([C@@H](C)CO)C[C@H]1C	0	6	1	3	0	·
C[C@H]1CCCCO[C@H](CN(C)C(=O)Nc2ccc(F)cc2)[C@@H](C)CN([C@@H](C)CO)C(=O)c2cc(NS(=O)(=O)c3ccc(F)cc3)ccc2O1	0	27*	-2	4	0	2
CCN1C(=O)N[C@@H](CCc2ccccc2)[C@H](C(=O)OC)[C@H]1C	-2	-1	1	·	0	6
CN(CCC1CCCCO1)C(=O)CCc1nnc(Cc2c[nH]c3ccccc23)o1 (configuration not stated)	1	-1	0	-4	0	7
C[C@H](CO)N1C[C@H](C)[C@@H](CN(C)Cc2ccncc2)Oc2ccc(NC(=O)CCCCCC(=O)Nc3ccccc3N)cc2CC1=O	0	53*	0	5	0	·
CC(C)[C@H](NC(=O)OC(C)(C)C)C(=O)NCC1CCC(C(=O)N[C@@H](Cc2ccccc2)C(=O)O)CC1 (some centres not stated)	-2	40*	1	10	0	1
COc1ccc2c3c([nH]c2c1)[C@H](CO)N(C(=O)c1ccccc1)CC31CN(S(=O)(=O)c2cccs2)C1	·	82*	0	-13	0	·
N#C[C@@H]1[C@H](c2ccccc2-c2cccc(F)c2)[C@H](CO)N1C(=O)NC1CCCC1	·	-14	-1	5	0	1
SMILES	Cneo AK release	DENV2 CPE	F508del corr	PGC1a acetyl inh	Xi reactivation	FN deposit inh
COc1ccc(C2CN=NC23CCc2ccccc2C3=O)cc1 (configuration not stated)	-1	-3	16*	-6	0	-5
CN1C(=O)c2cc(NC(=O)Nc3ccccc3)ccc2OC[C@@H]2O[C@@H](CC(=O)O)CC[C@@H]21	1	57*	·	·	0	-15
COc1ccc(S(=O)(=O)N(C)C[C@H]2Oc3ccc(NC(=O)Nc4ccccc4)cc3C(=O)N([C@@H](C)CO)C[C@H]2C)cc1	-3	7	0	-5	0	·
C[C@H](NC(=O)c1ccc(Cl)cc1)C(=O)OCn1nnc2ccccc2c1=O	3	-2	2	3	0	-3
COC(=O)[C@]12C[C@H](CC(=O)N3CCC(c4ccccc4)CC3)C(=O)N(Cc3ccccc3)C1=C[C@H](C1CCCC1)O[C@@H]2C	·	45*	4	·	0	2
Cc1ccc(NC(=O)NC2CCCc3ccccc32)cc1 (configuration not stated)	-2	-4	-4	·	0	4
C[C@H]1CN([C@@H](C)CO)C(=O)CCCn2nncc2CO[C@@H]1CN(C)C(=O)C1CC1	0	-3	-2	6	0	-6
COc1ccc(-c2noc3c2-c2nc(-c4ccccc4C)sc2CC3)cc1	·	19	6	·	0	-4
COc1cccc2c1C(=O)c1c(O)c3c(c(O)c1C2=O)C[C@@](O)(C(=O)CO)C[C@@H]3OC1CC(N)C(O)C(C)O1 (some centres not stated)	·	-1	14*	-7	2	-1
C[C@@H]1CN([C@H](C)CO)C(=O)c2cccc(NC(=O)Nc3ccc(C(F)(F)F)cc3)c2O[C@@H]1CN(C)C(=O)Nc1ccc(C(F)(F)F)cc1	-3	50*	0	3	0	·
COc1ccc(C#Cc2cnc3c(c2)C(=O)N([C@@H](C)CO)C[C@H](C)[C@H](CN(C)C(=O)CC2CC2)O3)cc1	-10	0	0	-4	-1	4
CCCNC(=O)N(C)C[C@H]1Oc2cc(C#C[C@H](C)O)ccc2S(=O)(=O)N([C@H](C)CO)C[C@H]1C	0	42*	3	18	0	-1
C[C@H]1CN([C@@H](C)CO)C(=O)Cc2cc(NC(=O)Nc3ccc(F)cc3)ccc2O[C@@H]1CN(C)Cc1ccncc1	1	-5	-3	1	0	·
C=C[C@@H](COC(=O)c1ccc([N+](=O)[O-])cc1)N(Cc1ccc(OC)cc1)S(=O)(=O)c1ccc(Br)cc1	-6	24*	5	-8	·	·
CCO[C@H]1OC(C(N)=O)=C[C@@H](c2coc3ccccc3c2=O)[C@@H]1CCCO	2	1	0	·	0	-4
